Test results reported in ChEMBL document CHEMBL4359826, “Preparation of bivalent agonists for targeting the mu opioid and cannabinoid receptors” (Eur J Med Chem, 2019).
Active and inactive are the calls of the source. No cut-off for these calls is given here.

Experiments:
[1] = molecular target: T1, Cannabinoid receptor (Rattus norvegicus) (UniProt Q9QZN9+P20272); assay: Antagonist activity at CB1R/CB2R in Wistar rat brain membranes at 10 uM in presence of JWH-018 after 60 mins by [35S]-GTPgammaS binding assay relative to control; format: functional, cell membranes
T1 sequence (P20272 whole entry, looked up, one chain of several): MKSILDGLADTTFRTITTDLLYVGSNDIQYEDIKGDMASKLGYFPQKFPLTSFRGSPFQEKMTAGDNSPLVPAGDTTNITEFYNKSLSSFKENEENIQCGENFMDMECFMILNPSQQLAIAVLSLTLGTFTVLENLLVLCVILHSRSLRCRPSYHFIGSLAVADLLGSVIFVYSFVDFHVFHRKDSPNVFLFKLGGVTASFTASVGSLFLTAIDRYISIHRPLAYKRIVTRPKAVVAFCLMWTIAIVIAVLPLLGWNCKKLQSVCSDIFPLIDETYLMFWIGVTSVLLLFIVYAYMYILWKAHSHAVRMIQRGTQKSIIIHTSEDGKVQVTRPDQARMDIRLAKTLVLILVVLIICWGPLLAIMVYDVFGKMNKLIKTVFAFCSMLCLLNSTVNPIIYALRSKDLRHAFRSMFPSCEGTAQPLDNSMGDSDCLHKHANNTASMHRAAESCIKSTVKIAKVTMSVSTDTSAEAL
How it was run: (§1)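 Rat brain membranes (30 µg protein/tube) incubated 60 min at 30 °C with 0.05 nM [35S]GTPγS and ligand at 10^-10–10^-5 M. Buffer: 50 mM Tris-HCl pH 7.4 with 30 µM GDP, 100 mM NaCl, 3 mM MgCl2, 1 mM EGTA. […] Nonspecific binding taken with 10 µM GTPγS; basal set as 100%. Filtration and scintillation counting; n≥3.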

[2] = molecular target: T2, Cannabinoid receptor 2 (Rattus norvegicus) (UniProt Q9QZN9); assay: Displacement of [3H]JWH-018 from CB2R in Wistar rat brain membranes at 10 uM after 60 mins by liquid scintillation analysis relative to control; format: cell membranes
T2 sequence (whole entry): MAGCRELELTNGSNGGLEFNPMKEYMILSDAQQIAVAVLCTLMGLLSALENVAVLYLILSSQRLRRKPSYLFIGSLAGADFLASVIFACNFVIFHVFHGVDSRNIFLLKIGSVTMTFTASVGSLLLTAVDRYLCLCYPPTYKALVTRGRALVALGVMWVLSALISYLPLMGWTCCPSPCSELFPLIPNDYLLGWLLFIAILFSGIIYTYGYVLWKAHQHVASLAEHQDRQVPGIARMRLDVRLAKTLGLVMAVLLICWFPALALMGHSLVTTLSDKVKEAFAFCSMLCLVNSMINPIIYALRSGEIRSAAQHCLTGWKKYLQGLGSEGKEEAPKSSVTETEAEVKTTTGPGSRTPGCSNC
How it was run: (§2)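 Whole rat brain membranes (cerebellum removed; 0.3–0.5 mg/mL protein) in 50 mM Tris-HCl pH 7.4 with 2.5 mM EGTA, 5 mM MgCl2 and 0.5 mg/mL fatty-acid-free BSA, 30 °C. Kinetics used 0.6 nM [3H]JWH-018: association over 0–90 min, dissociation started with 10 µM JWH-018 after 60 min. Saturation over 0.5–35 nM. Competitors at 10^-11–10^-5 M, 60 min. Nonspecific binding with 10 µM JWH-018. Filtration onto PEI-soaked GF/B filters; n≥3.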

Cannabinoid receptor [3] = molecular target: T3, Cannabinoid receptor (Rattus norvegicus, UniProt Q9QZN9+P20272); assay: Displacement of [3H]JWH-018 from CB1R/CB2R in Wistar rat brain membranes after 60 mins by liquid scintillation analysis; format: cell membranes
[4] = molecular target: Kappa-type opioid receptor (Cavia porcellus, UniProt P41144); format: cell membranes, Brain, Membranes
Chain of Kappa-type opioid receptor (P41144 whole entry): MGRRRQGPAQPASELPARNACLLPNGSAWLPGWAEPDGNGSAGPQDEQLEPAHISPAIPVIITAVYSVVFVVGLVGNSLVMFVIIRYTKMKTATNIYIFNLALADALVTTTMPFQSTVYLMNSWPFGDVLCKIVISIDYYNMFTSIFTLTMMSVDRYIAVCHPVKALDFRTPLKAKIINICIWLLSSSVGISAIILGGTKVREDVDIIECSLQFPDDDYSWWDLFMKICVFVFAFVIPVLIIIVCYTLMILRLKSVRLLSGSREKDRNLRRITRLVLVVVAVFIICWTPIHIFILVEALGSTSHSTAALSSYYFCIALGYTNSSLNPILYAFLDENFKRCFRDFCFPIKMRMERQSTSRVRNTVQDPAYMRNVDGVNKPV

Mu-type opioid receptor = Mu-type opioid receptor (Rattus norvegicus, UniProt P33535); assay: Displacement of [3H]DAMGO from MOR in Wistar rat brain membranes after 60 mins by liquid scintillation analysis; format: cell membranes
Chain of Mu-type opioid receptor (P33535 whole entry): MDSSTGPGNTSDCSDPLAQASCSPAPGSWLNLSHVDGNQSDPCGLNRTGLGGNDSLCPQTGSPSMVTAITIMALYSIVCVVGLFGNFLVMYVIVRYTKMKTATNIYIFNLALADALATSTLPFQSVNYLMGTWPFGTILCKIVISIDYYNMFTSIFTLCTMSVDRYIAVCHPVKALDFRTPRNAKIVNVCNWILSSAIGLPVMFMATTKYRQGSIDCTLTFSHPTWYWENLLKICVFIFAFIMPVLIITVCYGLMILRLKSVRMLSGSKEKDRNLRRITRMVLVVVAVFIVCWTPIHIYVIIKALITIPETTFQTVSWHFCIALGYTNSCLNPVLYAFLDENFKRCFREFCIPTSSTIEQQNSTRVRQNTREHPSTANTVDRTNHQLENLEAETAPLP

[5] = Agonist activity at MOR/CB1R/CB2R receptor in Wistar rat brain membranes after 60 mins by [35S]-GTPgammaS binding assay; format: cell membranes
[6] = molecular target: Delta-type opioid receptor (Rattus norvegicus, UniProt P33533); assay: Displacement of [3H]Ile5,6-deltorphin-2 from DOR in Wistar rat brain membranes after 60 mins by liquid scintillation analysis; format: cell membranes
Chain of Delta-type opioid receptor (P33533 whole entry): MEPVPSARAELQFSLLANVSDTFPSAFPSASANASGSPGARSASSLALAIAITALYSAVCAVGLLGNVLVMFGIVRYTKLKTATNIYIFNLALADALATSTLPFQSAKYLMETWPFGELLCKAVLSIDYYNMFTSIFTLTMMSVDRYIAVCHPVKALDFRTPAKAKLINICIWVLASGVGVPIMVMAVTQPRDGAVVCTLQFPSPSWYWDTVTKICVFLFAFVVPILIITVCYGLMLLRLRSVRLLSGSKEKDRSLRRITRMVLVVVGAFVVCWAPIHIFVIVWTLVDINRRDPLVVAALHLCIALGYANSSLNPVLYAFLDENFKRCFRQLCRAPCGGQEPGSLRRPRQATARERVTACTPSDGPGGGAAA

Rattus norvegicus [7] = species: Rattus norvegicus; settings: Wistar, Brain, Membranes, at 10 µM
Cannabinoid receptor [8] = molecular target: T3, Cannabinoid receptor; format: cell membranes, Wistar, Brain, Membranes
[9] = molecular target: Mu-type opioid receptor (Rattus norvegicus) (UniProt P33535); assay: Antagonist activity at MOR in Wistar rat brain membranes at 10 uM in presence of oxycodone after 60 mins by [35S]-GTPgammaS binding assay relative to control; format: functional, cell membranes
Chain of Mu-type opioid receptor (Rattus norvegicus) (P33535 whole entry): as the sequence (P33535 whole entry) above
How it was run: (§3)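 Rat brain membranes (30 µg protein/tube) incubated 60 min at 30 °C with 0.05 nM [35S]GTPγS and ligand at 10^-10–10^-5 M. Buffer: 50 mM Tris-HCl pH 7.4 with 30 µM GDP, 100 mM NaCl, 3 mM MgCl2, 1 mM EGTA. Nonspecific binding taken with 10 µM GTPγS; basal set as 100%. Filtration and scintillation counting; n≥3.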

[10] = molecular target: Mu-type opioid receptor (Rattus norvegicus) (UniProt P33535); assay: Antagonist activity at MOR in Wistar rat brain membranes at 10 uM in presence of Tyr-D-Ala-Gly-Phe-NH2 after 60 mins by [35S]-GTPgammaS binding assay relative to control; format: functional, cell membranes; how it was run: as §3
Rattus norvegicus [11] = species: Rattus norvegicus; assay: Antagonist activity at MOR/CB1R/CB2R in Wistar rat brain membranes at 10 uM in presence of (S)-N-((2R,8S)-18-(3-(1-naphthoyl)-1H-indol-1-yl)-8-benzyl-3,6,9,12-tetraoxo-4,7,10,13-tetraazaoctadecan-2-yl)-2-amino-3-(4-hydroxyphenyl)propanamide after 60 mins by liquid scintillation analysis relative to control; format: cell membranes; how it was run: as §1
Rattus norvegicus [12] = species: Rattus norvegicus; assay: Antagonist activity at MOR/CB1R/CB2R in Wistar rat brain membranes at 10 uM in presence of N-[6-[[2-[[(4R,4aS,7aR,12bS)-4a-hydroxy-9-methoxy-3-methyl-2,4,5,6,7a,13-hexahydro-1H-4,12-methanobenzofuro[3,2-e]isoquinoline-7-ylidene]amino]oxyacetyl]amino]hexyl]-6-[3-(naphthalene-1-carbonyl)indol-1-yl]hexanamide after 60 mins by [35S]-GTPgammaS binding assay relative to control; format: cell membranes; how it was run: as §1
[13] = molecular target: T1, Cannabinoid receptor (Rattus norvegicus); assay: Displacement of [3H]JWH-018 from CB1R/CB2R in Wistar rat brain membranes at 10 uM after 60 mins by liquid scintillation analysis; format: cell membranes; how it was run: as §2

`COc1ccc(C(=O)c2c(C)n(CCN3CCOCC3)c3cc(I)ccc23)cc1` gave an Emax [1] of 100%, an Activity [2] of 70% and a Ki (Cannabinoid receptor [3]) of 27 nM.

For `C[C@@H](NC(=O)[C@@H](N)Cc1ccc(O)cc1)C(=O)NCC(=O)N[C@@H](Cc1ccccc1)C(=O)NCCCC(=O)NCCCCCn1cc(C(=O)c2cccc3ccccc23)c2ccccc21`, the Ki [4] was 50 nM, the Ki (Mu-type opioid receptor) was 20 nM and the EC50 [5] was 60 nM. For the same molecule, the Ki [6] was 92 nM, the Emax (Rattus norvegicus [7]) was 125% and the Ki (Cannabinoid receptor [3]) was 928 nM. For the same molecule, the Ki (Cannabinoid receptor [8]) was 1042 nM.

With H-RVDPVNFKLLSH-OH the Ki (Cannabinoid receptor [3]) was > 10000 nM.

For `C[C@@H](NC(=O)[C@@H](N)Cc1ccc(O)cc1)C(=O)NCC(=O)N[C@@H](Cc1ccccc1)C(=O)NCCCCCn1cc(C(=O)c2cccc3ccccc23)c2ccccc21`, the Ki [4] was 231 nM, the Ki (Mu-type opioid receptor) was 50 nM and the EC50 [5] was 1800 nM. The Ki [6] was 214 nM, the Emax (Rattus norvegicus [7]) was 110% and the Ki (Cannabinoid receptor [3]) was 1013 nM. It also gave a Ki (Cannabinoid receptor [8]) of 823 nM.

Molecule `CCCCCn1cc(C(=O)c2cccc3ccccc23)c2cc(Br)ccc21` has a Ki (Cannabinoid receptor [3]) of 59 nM.

Molecule `COc1ccc2c3c1O[C@H]1/C(=N\OCC(=O)NCCCOCCOCCOCCCNC(=O)CCCCCn4cc(C(=O)c5cccc6ccccc56)c5ccccc54)CC[C@@]4(O)[C@@H](C2)N(C)CC[C@]314` has a Ki [4] of 186 nM, an Emax [1] of 110% and a Ki (Mu-type opioid receptor) of 20 nM. For the same molecule, the Ki [6] was 386 nM, the Emax [9] was 100% and the Emax [10] was 97%. The Emax (Rattus norvegicus [7]) was 99%, the Ki (Cannabinoid receptor [3]) was 183 nM and the Ki (Cannabinoid receptor [8]) was 78 nM. For the same molecule, the Emax (Rattus norvegicus [11]) was 99% and the Emax (Rattus norvegicus [12]) was 101%.

With `COc1ccc2c3c1O[C@H]1/C(=N\OCC(=O)NCCNC(=O)CCCCCn4cc(C(=O)c5cccc6ccccc56)c5ccccc54)CC[C@@]4(O)[C@@H](C2)N(C)CC[C@]314` the Ki [4] was 337 nM, the Emax [1] was 107% and the Ki (Mu-type opioid receptor) was 33 nM. The Ki [6] was 623 nM, the Emax [9] was 101% and the Emax [10] was 102%. For the same molecule, the Emax (Rattus norvegicus [7]) was 100%, the Ki (Cannabinoid receptor [3]) was 255 nM and the Ki (Cannabinoid receptor [8]) was 9.3 nM. It also gave an Emax (Rattus norvegicus [11]) of 103% and an Emax (Rattus norvegicus [12]) of 102%.

In the case of `C=CCN1CC[C@]23c4c5ccc(O)c4O[C@H]2C(=O)CC[C@@]3(O)[C@H]1C5`, the Activity [13] is reported as “inactive”.

Work on `O=C(O)CCCCCn1cc(C(=O)c2cccc3ccccc23)c2ccccc21` yielded an EC50 [5] of 4220 nM, an Emax (Rattus norvegicus [7]) of 81% and a Ki (Cannabinoid receptor [3]) of 247 nM. The Ki (Cannabinoid receptor [8]) was 205 nM.

In the case of H-PVNFKFL-OH, the Ki (Cannabinoid receptor [3]) is reported as > 10000 nM.

For `CN1CC[C@]23c4c5ccc(O)c4O[C@H]2[C@@H](O)C=C[C@H]3[C@H]1C5`, the Activity [13] was “inactive”.

Work on `NCCCCCn1cc(C(=O)c2cccc3ccccc23)c2ccccc21` yielded an Emax (Rattus norvegicus [7]) of 102%, a Ki (Cannabinoid receptor [3]) of 190 nM and a Ki (Cannabinoid receptor [8]) of 269 nM.
